Compound activity as filed in PubChem.
A1 inh: inhibitors of the anti-apoptotic protein A1, read as caspase activation; MEF A1-2A-BIM cells, Caspase-Glo 3/7 luminescence, 3 h; percent of clofoctol response, vehicle zero; caspase activation, % (concentration not given with the values); actives 0.066% (n = 330,000); AID 2462;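 active means over half of replicate activation scores above 10%, or exactly half above 10 with the replicate mean above 10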
CHOP inhibitor: CHOP inhibition in unfolded protein response; CHO-K1 CHOP-promoter luciferase, tunicamycin-induced, 15-18 h; inhibition, % at 10 µM; actives 3.8% (n = 220,000); AID 2732;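 active means compounds that reduced the stress-induced luciferase reporter signal by more than about 70% of percent inhibition, limit read from the data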;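 further: 0% = tunicamycin plus vehicle and 100% = wells without tunicamycin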
CHOP UPR activ: apoptotic UPR (CHOP) activation; CHO-CHOP luciferase reporter, luminescence; percent of tunicamycin response over DMSO baseline; activation, % at 10 µM; actives 0.34% (n = 330,000); AID 449763;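 active means at 10 µM dose, activation of 40% or more, normalized to positive control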;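 further: 100% = tunicamycin at 10 µg/mL and 0% = DMSO alone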
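Dosing – one dose, 10 µM in 0.5% DMSO · System – CHO-CHOP cells, stable luciferase reporter of PERK-eIF2a-CHOP signalling · Input – 500 cells/well · Control set – tunicamycin 10 µg/mL final as positive, DMSO-only wells as negative · Timing – 6 h compound treatment, 37 °C · Measure – % activation vs tunicamycin · Technique – luminescence read with Steady-Glo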
XBP1 UPR activ: adaptive UPR (XBP1) activation | AID 463104 | activation, % at 20 µM | actives 0.33% (n = 330,000) | CHO-XBP1 luciferase reporter, IRE1-XBP1 UPR activation, luminescence; percent of tunicamycin response, DMSO as zero;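 active means versus positive control, 20 µM dose yields 30% or more activation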;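 further: 100% = tunicamycin at 10 µg/mL and 0% = DMSO only wells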
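Assay system: CHO-XBP1 luciferase reporter cells; Schedule: 6 h treatment, 37 °C; Detection: glow luminescence from Steady-Glo reagent; Benchmarks: high control tunicamycin 10 µg/mL final, low control DMSO vehicle only.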
The depositor's hits bear a star; ? = inconclusive; · = no result shown. Only a selection was taken, and hits are over-represented in it overall.

SMILES | A1 inh | CHOP inhibitor | CHOP UPR activ | XBP1 UPR activ
COc1cccc(-c2nnc3n2N=C(C(C)(C)C)CS3)c1 | -1 | 75* | -5 | -2
COc1cc(/C=N/NC(=O)COc2ccccc2C)ccc1OC(=O)c1cccs1 | 0 | -2 | 16 | 17
O=C(c1cc2ccccc2cc1O)N1CCN(c2cccc(Cl)c2)CC1 | 0 | · | 1 | -1
COC(=O)c1ccc(NS(=O)(=O)c2ccc3[nH]c(=O)oc3c2)cc1 | 0 | · | 1 | -2
Cc1sc2ncn3ncnc3c2c1C | 0 | 90* | 0 | 3
N=C1S/C(=C\c2ccccc2)C(=O)N1c1ccc(F)cc1 | 0 | 0 | 1 | -1
COC(=O)COc1ccc(S(=O)(=O)N2CCc3ccccc3C2)cc1 | 0 | 8 | -2 | -3
Cc1csc(NC(=O)CSc2ccc(-c3ccccc3)nn2)n1 | 0 | -12 | 1 | 0
COc1ccc(-c2noc(CNS(=O)(=O)c3ccc(NC(C)=O)cc3)n2)cc1 | -1 | · | -1 | -3
COc1ccc(COc2ccc3c(C)cc(=O)oc3c2)cc1 | -5 | · | 8 | -2
N#Cc1ccc(NC(=O)Nc2ccc(Cl)cc2)cc1 | -1 | 78* | 18 | 3
O=C1Nc2ccccc2/C1=C\c1cccn1-c1ccc(OC(F)(F)F)cc1 | 0 | 93* | 0 | -2
CC(C)CCNC(=O)CCC(=O)NNc1nc2ccccc2c2nc(-c3ccccc3)nn12 | 0 | 79* | 1 | 0
CCOC(=O)/C=c1\s/c(=C\c2c(OCC)ccc3ccccc23)c(=O)n1CC(=O)NCC1CCCO1 (stereo not drawn) | 0 | 37 | -3 | -1
CCCc1cc(C(=O)Cc2ccc(C(=O)OCC)o2)c(O)cc1O | -1 | 61 | -2 | 1
Brc1cnc2nc(SCc3nc4ccccc4[nH]3)[nH]c2c1 | 0 | 45 | 2 | -3
O=C1/C(=C\c2cccnc2)CCc2ccccc21 | -2 | -18 | -1 | -5
C/C(=N\N=C(/N)SC1CC(=O)N(c2ccc(Br)cc2)C1=O)c1cccs1 (stereo not drawn) | 0 | 87* | 0 | 5
COCCn1c(=NC(=O)c2ccc3c(c2)OCCO3)sc2cc(S(N)(=O)=O)ccc21 | 1 | 38 | 1 | 0
Cc1ccc(N(CC(=O)N/N=C/c2cc(C)n(-c3ccccc3)c2C)S(C)(=O)=O)c(C)c1 | 0 | 73* | -1 | 4
O=C(CCCN1C(=O)/C(=C/c2cccc(Br)c2)SC1=S)Nc1ccccn1 | 0 | 5 | -1 | -1
C/C(CCC1CC(C)(C)OC1=O)=N\NC(N)=S (stereo not drawn) | 1 | 2 | 0 | -1
CCOc1ccc(NC(=O)/C(C#N)=C/c2ccc(N3CCCC3)c(C)c2)cc1 | 0 | 101* | · | ·
CC1(C)Cc2c(sc3c2c(=N)n(Cc2ccco2)c(=O)n3Cc2ccccc2)CO1 | 1 | 70* | -4 | 2
O=S(=O)(NCCN1CCOCC1)c1cccs1 | 1 | -2 | -1 | 1
SMILES | A1 inh | CHOP inhibitor | CHOP UPR activ | XBP1 UPR activ
COC(=O)C1=C(N)Oc2cc(C)n(CC3CCCO3)c(=O)c2C1c1ccc(Cl)c(Cl)c1 (stereo not drawn) | -1 | 85* | 0 | 0
COc1ccc(C2CC(c3ccccc3)=NN2S(=O)(=O)c2ccc(C)cc2)c(OC)c1 (stereo not drawn) | -1 | 15 | -1 | 1
COc1cc2c(cc1OC)CN(c1nc(CN3CCCC3)nc3sc(C)c(C)c13)CC2 | -2 | 78* | -3 | 2
Nc1c(N=Nc2cccc(Cl)c2)c(=O)[nH]n1-c1ccccc1 | 0 | 72* | 4 | 3
O=C(CSc1nc(-c2ccccc2)c(-c2ccccc2)o1)Nc1nncs1 | 2 | 72* | -2 | -2
O=c1c2ccccc2sn1-c1nccs1 | · | 94* | · | ·
CC1=C(C(=O)OCc2ccccc2)C(c2cccnc2)c2c(n(C)c(=O)n(C)c2=O)N1 (stereo not drawn) | 0 | 85* | -1 | 0
CC1C(c2ccccc2)N(C)C(c2ccccc2)CC1(O)c1ccc(F)cc1 (stereo not drawn) | 0 | 85* | · | ·
O=C(NCCc1ccc(Cl)cc1)C1CCC(CNc2nc(=S)[nH]c3ccccc23)CC1 (stereo not drawn) | 1 | 87* | -1 | 27
COc1ccc2oc(=O)c(C(=O)Nc3cccc(C)c3)cc2c1 | -3 | 82* | 7 | 10
Cc1ccc(CCc2nnc(SCC(=O)Nc3cccc(Cl)c3)n2-c2ccccc2)o1 | 2 | 85* | -1 | -1
Cc1ccccc1Cn1cc(NC(=O)c2nn(C)cc2Cl)cn1 | 0 | 42 | 0 | 1
COc1ccccc1C(=O)NNC(=S)NC(=O)c1sc2ccccc2c1Cl | 0 | 80* | 13 | 26
CCOC(=O)N1CCc2c(sc3c2c(=O)n(Cc2ccccc2)c(=O)n3CC(=O)NCCOC)C1 | 0 | 11 | 0 | -3
C[C@H](O)[C@@]1(O)CC[C@H]2[C@@H]3CC[C@@H]4C[C@H](O)CC[C@]4(C)[C@H]3CC[C@@]21C | 0 | · | -1 | -2
Cc1cc(C)nc(Nc2ncc(O)n2-c2ccc(C)c(C)c2)n1 | ? | 18 | -1 | 4
Cc1ccc(OCC(=O)Nc2ccc(O)c(-c3nc4ccccc4o3)c2)cc1 | 0 | 89* | 3 | 14
Cc1ccc(NC(=S)N2CCC(c3nc4ccccc4s3)CC2)cc1 | 0 | -13 | -2 | -3
N#CCc1ccc(NS(=O)(=O)c2ccc(C3CCCCC3)cc2)cc1 | -1 | 81* | · | ·
COCCN(C(=O)C1CCC1)c1c(N)n(CC(C)C)c(=O)[nH]c1=O | 2 | · | 1 | -3
CCOC(=O)c1c(C)n(C)c2cc(-c3ccc(C)cc3)c(O)cc12 | 0 | 81* | 0 | 0
C=CCNc1nc(N)c(C(=C(C#N)C#N)c2ccc(Br)cc2)s1 | 0 | 81* | 0 | -2
COc1ccccc1N1CCN(c2ccc(-c3ccccc3)nn2)CC1 | -7 | 79* | -5 | -5
O=C(NCc1ccc2[nH]c3c(c2c1)CCCC3)c1ccc(S(=O)(=O)N2CCOCC2)cc1 | 1 | 53 | 0 | 2
O=C(O)C(Cc1ccccc1)N1C(=O)/C(=C/c2cccc3ccccc23)SC1=S (stereo not drawn) | -1 | 106* | · | ·
SMILES | A1 inh | CHOP inhibitor | CHOP UPR activ | XBP1 UPR activ
O=C(Oc1c(Cl)cc(Cl)c2cccnc12)c1cccc([N+](=O)[O-])c1 | 0 | 97* | 0 | 7
CCc1ccc2c(c1)C1(C(=O)N2)N2CCCC2C(C(=O)c2ccc3ccccc3c2)C12C(=O)Nc1ccccc12 (stereo not drawn) | 0 | 106* | 3 | 12
O=C(Cc1ccc(Cl)cc1Cl)Nc1ccc(OC(F)F)c(Cl)c1 | 0 | 95* | 2 | -2
CCOC(=O)C(=Cc1cc(=O)c(OC)co1)C(=O)OCC | · | 109* | · | ·
COCCn1c(=NC(=O)c2cc(Cl)sc2Cl)sc2cc(S(N)(=O)=O)ccc21 | 0 | 81* | 2 | 8
CCC(C)(C)n1nnnc1C(c1cccnc1)N1CCC(Cc2ccccc2)CC1 (stereo not drawn) | 0 | 16 | 12 | 0
